# Assay outcomes deposited in PubChem BioAssay by Broad Institute.
# Shown are actives, neighbours in structure and some others; about 2.7% of the full set was active somewhere.
# CaV13 FRET inh: Disruptors of the CACNA1D IQ motif to Ca2+-dependent inactivation inhibitor domain association, primary screening, Förster resonance energy transfer in intact living …; HEK cells, CFP/YFP FRET ICDI-IQ, plate reader, 10 min; percent FRET-ratio fall versus neutral wells; inhibition, % at 12.3 µM; hit rate 0.098% among 340,000; AID 743397;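 active = mean replicate inhibition of at least 30% and at least 1% of replicates passing that level; inconclusive = only one of the two criteria is met; inactive = neither criterion is met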;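 also: 0% = median of the neutral control wells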
# DENV2 CPE rescue: inhibitors of DENV2 cytopathic effect, primary screen, cell-based, plate reader, single concentration; DENV2-infected cells, cytopathic effect rescue; CPE inhibition, % at 9.99 µM; hit rate 1.7% among 350,000; in the data active = CPE inhibition above about 20%, passing the limit was not always enough; inconclusive = no clear call, values can overlap the other calls; tested in BHK-21 cells;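 also: 0% = median of neutral control wells and 100% = median of positive control wells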
# SIRT5 inh: SIRT5 desuccinylase inhibitors, primary screen, biochemical, fluorescence imaging, single point, set 5; NAD-dependent protein deacylase sirtuin-5, mitochondrial (Homo sapiens), Q9NXA8; hit rate 1.1% among 330,000; inhibition, % at 15 µM; AID 652115, 2013; Purified SirT5, succinyl-peptide AMC, trypsin-coupled fluorescence; in the data active = inhibition above about 15%; inconclusive = no clear call, values can overlap the other calls
# Target sequence (Q9NXA8 whole entry, looked up): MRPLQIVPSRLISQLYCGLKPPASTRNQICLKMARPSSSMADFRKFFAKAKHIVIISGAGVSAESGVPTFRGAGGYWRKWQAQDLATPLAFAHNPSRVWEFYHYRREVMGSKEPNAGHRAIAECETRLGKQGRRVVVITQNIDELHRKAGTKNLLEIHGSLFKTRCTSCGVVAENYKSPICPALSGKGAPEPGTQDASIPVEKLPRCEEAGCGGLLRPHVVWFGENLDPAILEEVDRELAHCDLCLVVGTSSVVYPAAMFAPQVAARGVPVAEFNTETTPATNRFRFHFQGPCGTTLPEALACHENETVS
# S100A4 inh HTS: inhibitors of S100A4-myosin IIA peptide binding, primary screen, biochemical, fluorescence polarization, TAMRA-MyoIIA peptide. Protein S100-A4 (Homo sapiens), P26447. inhibition, % at 10.7 µM. hit rate 0.14% among 360,000;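 active = mean inhibition of at least 70% across replicates, with every replicate also reaching that level; inconclusive = mean inhibition reaches 70% but some replicates fall short; inactive = mean inhibition below 70%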
# Target sequence (P26447 whole entry, looked up): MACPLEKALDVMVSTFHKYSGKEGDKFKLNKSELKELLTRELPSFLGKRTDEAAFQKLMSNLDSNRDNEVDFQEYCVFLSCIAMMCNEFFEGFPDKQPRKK
#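 Test system: S100A4 monomer protein. Medium: HEPES buffer with Ca2+, pH 7.2. Reagent: fluorescent myosin IIA peptide, 5 nM. Compound dosing: single-point compound testing. Timing: 5 min between mix addition and reading. Benchmarks: DMSO neutral and TFP positive wells.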
# MLL AF4-AF9 inh: inhibitors of AF4 peptide binding to AF9, primary screen, biochemical, AlphaScreen, biotin-AF4 peptide, FLAG-AF9, single point; inhibition, % at 10 µM; hit rate 0.47% among 350,000; Protein AF-9 (Homo sapiens), P42568;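 active = every replicate reaching a set inhibition limit, whatever the replicate mean, cut at about 25% in these data; inconclusive = mean inhibition reaches that limit but some replicates miss it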;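 also: 0% = plate neutral control median and 100% = total signal loss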
# * marks the source's active call; other numbers are inactive results; ? = inconclusive; · = no result shown; ! = not confirmed by another sample.
SMILES,CaV13 FRET inh,DENV2 CPE rescue,SIRT5 inh,S100A4 inh HTS,MLL AF4-AF9 inh
O=C(NC1CCCC1)N1CC(=O)N2[C@H](CO)[C@H](c3ccc(-c4cccnc4)cc3)[C@@H]2C1,·,3.3,-0.2,27.9,-1.1
COCC(=O)N(C)C[C@@H]1Oc2ncc(C#Cc3ccc(OC)cc3)cc2C(=O)N([C@@H](C)CO)C[C@H]1C,·,67.8*,-0.3,-7.8,0.5
CN(C)CC(=O)N1[C@H](CO)[C@@H](c2ccccc2)C12CN(CCC(F)(F)F)C2,·,0.3,-2.7,1.3,0.8
C[C@@H]1CCCCO[C@H](CN(C)S(=O)(=O)c2ccc(Cl)cc2)[C@@H](C)CN([C@@H](C)CO)C(=O)c2cc(NC(=O)Nc3ccc(C(F)(F)F)cc3)ccc2O1,·,32.0*,·,·,·
C/C(=N\NC(N)=O)c1cccc(Cl)c1,-5.3,37.6*,0.3,-1.1,5.1
CCCc1cc(NCCCn2ccnc2)n2nc(C)c(-c3ccccc3)c2n1,-4.1,-8.7,18.1*,4.5,15.8
COc1ccc(N2CCc3c(C)nc4c(OC)cccc4c32)cc1,-2.0,0.1,-4.4,0.6,0.9
C[C@@H]1CCCCO[C@@H](CN(C)Cc2ccncc2)[C@@H](C)CN([C@H](C)CO)C(=O)c2cc(NC(=O)Nc3cccc4ccccc34)ccc2O1,·,1.4,·,2.4,-2.9
O=C(CSc1ncnc2c1oc1ccccc12)Nc1cccc(C(F)(F)F)c1,-7.3,36.5*,-1.4,-6.2,-6.2
C[C@@H]1CCCCO[C@H](CN(C)S(=O)(=O)c2ccccc2)[C@H](C)CN([C@@H](C)CO)C(=O)c2cc(NC(=O)Nc3ccc(F)cc3)ccc2O1,·,-11.7,-1.0,-1.2,1.9
COc1ccc(CN(C)C[C@@H]2Oc3ccc(NC(=O)CCN4CCOCC4)cc3C(=O)N([C@@H](C)CO)C[C@H]2C)cc1,·,20.5*,-2.4,-7.3,-0.8
CCN(CC)c1ccc2cc(C(=O)NCc3ccc(F)cc3)c(=N)oc2c1,·,26.3*,-0.6,6.6,-7.4
C[C@@H]1CN([C@H](C)CO)C(=O)Cc2cc(NS(=O)(=O)c3ccc(Cl)cc3)ccc2O[C@H]1CN(C)Cc1ccc(Cl)c(Cl)c1,·,12.8,14.7,16.8,-4.0
CC(C)NC(=O)Nc1ccc2c(c1)C(=O)N([C@H](C)CO)C[C@@H](C)[C@H](CN(C)Cc1ccc(C(=O)O)cc1)OCCCC[C@@H](C)O2,·,-2.1,3.1,1.0,-4.9
Cc1cc(C)nc(N/N=C/C2=C(N3CCOCC3)C(=C\c3ccc(Cl)cc3)/CC2)n1,-5.9,·,·,·,·
CCc1noc(C)c1C(=O)OCC(=O)NCc1ccccc1,-2.4,17.6,-19.2,-0.3,-2.4
COC(=O)[C@]12CCCCC=C1N(Cc1cccc3ccccc13)C(=O)[C@H](CC(=O)NCC1CCCCC1)C2,-9.0,-2.9,22.0*,-4.2,2.2
COc1cc(C2CC(=O)Oc3c(C(CCN4CCCC(C)C4)c4ccc(N(C)C)cc4)c(OC)cc(OC)c32)cc(OC)c1OC (configuration not stated),-10.5,51.5*,-0.3,-1.6,39.1*
O=C(C[C@H]1C=C[C@H](NC(=O)c2ccc(F)cc2)[C@H](CO)O1)NCc1ccncn1,·,-2.2,7.4,116.4*,-6.0
COc1ccc(S(=O)(=O)N(C)C[C@H]2OCCCC[C@H](C)Oc3ccc(NS(=O)(=O)c4ccc(C)cc4)cc3C(=O)N([C@H](C)CO)C[C@H]2C)cc1,·,-6.0,28.6*,-34.5,-1.3
CCCNC(=O)Nc1ccc2c(c1)OC[C@H](C)N(Cc1ccncc1)C[C@@H](C)[C@@H](OC)CN(C)C2=O,·,45.1*,-1.0,-1.1,0.5
COc1ccccc1CCC(=O)NC1CCCN(c2ccc(C(F)(F)F)cn2)C1 (configuration not stated),-3.4,-3.0,-1.9,-3.2,-0.9
Cn1c2ccccc2c2nnc(SCC(=O)Nc3ccccc3F)nc21,-4.7,-1.9,3.4,-6.6,-0.5
COc1ccc(C#Cc2cnc3c(c2)C(=O)N([C@@H](C)CO)C[C@@H](C)[C@H](CN(C)CC2CCCC2)O3)cc1,·,19.8,-2.1,0.6,12.6
C[C@@H]1CCCCO[C@H](CN(C)Cc2ccc(C(F)(F)F)cc2)[C@H](C)CN([C@H](C)CO)C(=O)c2cc(NS(=O)(=O)c3cccs3)ccc2O1,·,-0.6,16.1*,21.2,0.8
